Experimental data: ChEMBL document CHEMBL3997773, “Synthesis of C-4-Substituted Steviol Derivatives and Their Inhibitory Effects against Hepatitis B Virus” (J Nat Prod, 2016)
Activity calls are given as the source filed them. The rule behind the calls is not given here.

Key:
[1] = Antiviral activity against Hepatitis B virus subtype adw2 infected in human HuH7 cells assessed as inhibition of viral DNA replication by RT-PCR method; type: functional, cell-based; conditions: Huh-7
[2] = system: Hepatitis B virus subtype adw2; assay: Antiviral activity against Hepatitis B virus subtype adw2 infected in human HuH7 cells assessed as inhibition of HBeAg secretion after 3 days by EIA; type: functional, cell-based
Method in brief: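 HBV-expressing Huh7 cells were given 2.5, 5 or 10 μg/mL for 3 days. HBsAg and HBeAg in the conditioned medium were measured by enzyme immunoassay. Mean ± SD, n = 3, compared with untreated cells.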

[3] = system: Hepatitis B virus subtype adw2; assay: Antiviral activity against Hepatitis B virus subtype adw2 infected in human HuH7 cells assessed as inhibition of viral DNA replication after 3 days by RT-PCR method; type: functional, cell-based
Method in brief: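 HBV-expressing Huh7 cells were dosed at 2.5, 5 or 10 μg/mL for 3 days. Viral DNA was isolated from virion particles in the conditioned medium and quantified by real-time PCR. Mean ± SD, n = 3, compared with untreated cells.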

[4] = Antiviral activity against Hepatitis B virus subtype adw2 infected in human HuH7 cells assessed as reduction in HBcAg level at 5 ug/ml after 2 days by immunoblot method relative to control; type: functional
Method in brief: (§1)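 Huh7 cells were transfected with pHBV1.2 (1.2-fold HBV adw2 genome) for 2 days, then exposed to 2.5, 5 or 10 μg/mL for another 2 days. Whole-cell protein was extracted with protease inhibitors. SHBs, HBcAg and HBx were detected by immunoblot, with α-tubulin for comparison.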

[5] = Antiviral activity against Hepatitis B virus subtype adw2 infected in human HuH7 cells assessed as reduction in HBcAg level at 10 ug/ml after 2 days by immunoblot method relative to control; type: functional; method in brief: as §1
[6] = Antiviral activity against Hepatitis B virus subtype adw2 infected in human HuH7 cells assessed as effect on HBx level at 2.5 ug/ml after 2 days by immunoblot method relative to control; type: functional; method in brief: as §1
Hepatitis B virus [7] = assay: Decrease in HBV X promoter activity infected in human HuH7 cells cotransfected with pHBV1.2 at 10 ug/ml after 24 hrs by luciferase reporter gene assay; type: cell-based
Method in brief: (§2)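 Huh7 cells were seeded for 24 h, then cotransfected with pHBV1.2, pRLSV40 and a pGL4.17-based Core (nt 1636-1851), S (nt 3114-220), PreS (nt 2438-2855) or X (nt 1071-1357) promoter-luciferase construct for 24 h. Cells were then treated at 10 μg/mL for 24 h and lysates were assayed for luciferase. Mean ± SD, n = 3.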

Hepatitis B virus [8] = assay: Decrease in HBV preS promoter activity infected in human HuH7 cells cotransfected with pHBV1.2 at 10 ug/ml after 24 hrs by luciferase reporter gene assay; type: cell-based; method in brief: as §2
[9] = Effect on AP-2 (unknown origin) promoter activity expressed in human HuH7 cells cotransfected with pHBV1.2 at 10 ug/ml after 24 hrs by luciferase reporter gene assay; type: cell-based
Method in brief: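 Huh7 seeded in 24-well plates for 24 h. They were cotransfected with pHBV1.2 plus a luciferase reporter carrying the AP-2 (pAP2-Luc) or ISRE (pISRE-Luc) element, at 1 μg/well, and pRLSV40, in serum-free DMEM for 24 h. After a PBS wash, cells were placed in DMEM with 2% FBS and treated with 10 μg/mL. Luciferase was read from lysates; mean ± SD, n = 3.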

Huh-7 [10] = assay: Decrease in IKKalpha protein expression in human HuH7 cells transfected with pHBV1.2 at 10 ug/ml after 2 days by immunoblot method relative to control; type: functional
Method in brief: (§3)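 Huh7 cells were transfected with pHBV1.2 for 2 days, then treated at 2.5, 5 or 10 μg/mL for another 2 days. Whole-cell protein was extracted with protease inhibitors. NF-κB p65/p50, phospho-p65, IKKα/β and IκBα/phospho-IκBα were detected by immunoblot. Blots are representative of three experiments.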

Huh-7 [11] = assay: Decrease in IKKbeta protein expression in human HuH7 cells transfected with pHBV1.2 at 5 ug/ml after 2 days by immunoblot method relative to control; type: functional; method in brief: as §3
[12] = target: T1, NF-kappa-B inhibitor alpha (Homo sapiens) (UniProt P25963); assay: Decrease in IKBalpha phosphorylation in human HuH7 cells transfected with pHBV1.2 at 2.5 ug/ml after 2 days by immunoblot method relative to control; type: cell-based; method in brief: as §3
T1 sequence (whole entry): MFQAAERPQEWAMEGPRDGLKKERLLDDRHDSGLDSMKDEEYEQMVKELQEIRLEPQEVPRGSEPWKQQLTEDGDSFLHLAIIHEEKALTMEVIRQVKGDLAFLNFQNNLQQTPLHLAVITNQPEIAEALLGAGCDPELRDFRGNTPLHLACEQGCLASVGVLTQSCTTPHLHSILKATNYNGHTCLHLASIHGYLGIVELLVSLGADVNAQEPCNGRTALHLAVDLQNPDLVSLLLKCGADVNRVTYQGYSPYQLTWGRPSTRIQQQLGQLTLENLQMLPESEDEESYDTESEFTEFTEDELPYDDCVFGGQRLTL

[13] = target: T1, NF-kappa-B inhibitor alpha (Homo sapiens); assay: Decrease in IKBalpha phosphorylation in human HuH7 cells transfected with pHBV1.2 at 10 ug/ml after 2 days by immunoblot method relative to control; type: cell-based; method in brief: as §3
Huh-7 [14] = assay: Decrease in IKBalpha protein expression in human HuH7 cells transfected with pHBV1.2 at 10 ug/ml after 2 days by immunoblot method relative to control; type: functional; method in brief: as §3
Huh-7 [15] = assay: Decrease in IKBalpha protein expression in human HuH7 cells transfected with pHBV1.2 after 2 days by immunoblot method; type: functional, cell-based; method in brief: as §3
[16] = Antiviral activity against Hepatitis B virus subtype adw2 infected in human HuH7 cells assessed as inhibition of viral DNA replication at 10 ug/ml after 2 days by RT-PCR method relative to control; type: functional; conditions: Huh-7, 48 h
Method in brief: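 Huh7 cells were cotransfected with pHBV1.2 and, where stated, 0.5 or 2.5 μg pCMV-p65 (or empty vector) for 2 days, then treated at 10 μg/mL for 2 days. In separate wells, HBV-expressing cells received 10 μg/mL with or without anisomycin (10 μM) for 2 days. Secreted viral particles were kit-isolated and HBV DNA was measured by real-time PCR, n = 3.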

[17] = target: Mitogen-activated protein kinase; ERK1/ERK2 (Homo sapiens) (UniProt P27361+P28482); assay: Decrease in ERK1/2 phosphorylation in human HuH7 cells transfected with pHBV1.2 at 2.5 to 10 ug/ml after 2 days by immunoblot method
Mitogen-activated protein kinase; ERK1/ERK2 (Homo sapiens), sequence (P27361 whole entry, looked up): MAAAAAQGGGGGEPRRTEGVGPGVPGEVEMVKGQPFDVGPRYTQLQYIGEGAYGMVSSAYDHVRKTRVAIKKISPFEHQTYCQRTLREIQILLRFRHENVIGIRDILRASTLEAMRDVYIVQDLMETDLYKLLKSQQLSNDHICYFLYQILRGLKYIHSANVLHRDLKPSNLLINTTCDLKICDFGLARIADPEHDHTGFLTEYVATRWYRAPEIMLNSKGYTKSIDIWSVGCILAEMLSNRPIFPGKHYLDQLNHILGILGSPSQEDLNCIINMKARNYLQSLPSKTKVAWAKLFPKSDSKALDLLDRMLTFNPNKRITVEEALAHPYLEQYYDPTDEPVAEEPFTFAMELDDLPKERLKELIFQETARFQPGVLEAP
Mitogen-activated protein kinase; ERK1/ERK2 (Homo sapiens), sequence (P28482 whole entry, looked up): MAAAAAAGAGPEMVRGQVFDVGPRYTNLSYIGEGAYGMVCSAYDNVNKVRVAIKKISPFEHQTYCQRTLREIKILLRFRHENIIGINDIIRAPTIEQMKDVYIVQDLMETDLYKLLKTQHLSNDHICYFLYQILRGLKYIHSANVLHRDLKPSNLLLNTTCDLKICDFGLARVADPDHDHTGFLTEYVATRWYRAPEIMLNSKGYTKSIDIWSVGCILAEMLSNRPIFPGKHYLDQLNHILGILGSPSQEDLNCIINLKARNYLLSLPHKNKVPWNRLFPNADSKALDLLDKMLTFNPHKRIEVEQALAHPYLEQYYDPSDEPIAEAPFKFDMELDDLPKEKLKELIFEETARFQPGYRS

[18] = Antiviral activity against Hepatitis B virus subtype adw2 infected in human HepG2.2.15 cells assessed as inhibition of HBeAg secretion by EIA
Huh-7 [19] = assay: Decrease in p38 MAPK protein expression in human HuH7 cells transfected with pHBV1.2 at 5 ug/ml after 2 days by immunoblot method relative to control
Huh-7 [20] = assay: Decrease in p38 MAPK protein expression in human HuH7 cells transfected with pHBV1.2 at 10 ug/ml after 2 days by immunoblot method relative to control

IC50 [1]: 16.9 µM
fold change (FC) [12]: 0.97
fold change (FC) [13]: 0.25
Activity [17]: Active
IC50 [18]: 20.4 µM
Compound: C=C1C[C@@]23CC[C@H]4[C@@](C)(CCC[C@@]4(C)NC(=O)NCCCC)[C@@H]2CC[C@]1(O)C3
inhibition [2]: Dose-dependent effect
inhibition [3]: Dose-dependent effect
fold change (FC) [4]: 0.81
fold change (FC) [5]: 0.11
fold change (FC) [6]: 1.12
Activity (Hepatitis B virus [7]): Active
Activity (Hepatitis B virus [8]): Active
Activity [9]: inactive
fold change (FC) (Huh-7 [10]): 0.46
fold change (FC) (Huh-7 [11]): 0.97
fold change (FC) (Huh-7 [14]): 0.25
Activity (Huh-7 [15]): Dose-dependent effect
inhibition at 10 µg/mL [16]: 38%
fold change (FC) (Huh-7 [19]): 0.98
fold change (FC) (Huh-7 [20]): 0.33
